# Source: article PMC12900291 (European journal of medicinal chemistry, 2025)
# Values joined by “and” are separate entries in the source; they are usually repeats but may differ in a detail not shown here. Equal entries are not always repeated. “Also recorded” adds a separate entry of the source.
# Experiments:
# [1] = tested on: HEK-293 cells; assay: Cell viability; type: cell-based; settings: read-out: Cell viability IC50, 72 h exposure, MTT
# Summary of the method: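 HEK-293.2sus cells were seeded at 9.6 × 10^3 cells/well and given a concentration gradient of test compound for 72 h at 37 °C, 5% CO2. MTT (0.5 mg/mL) was added for 3–4 h, medium removed, formazan dissolved in DMSO (15 min shaking, 21 °C), and A595 read. Cell-free background was subtracted, values taken relative to DMSO controls, and IC50 fitted by nonlinear least squares. n = 3–6.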
# [2] = molecular target: T1, SERCA2a (Sus scrofa, UniProt P11607); assay: oxalate-based Ca2+-uptake; type: biochemical, porcine; settings: cardiac SR
# Summary of the method: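 Porcine left-ventricular SR vesicles (30 μg/mL) were prepared by differential centrifugation. Buffer: 50 mM MOPS, 100 mM KCl, 30 mg/mL sucrose, 10 mM potassium oxalate, 2 μM Fluo-4, free Ca2+ at pCa 8.0, 6.2 or 5.4, test compound 0.048–50 μM (two-fold series). Incubation 20 min at 22 °C, dark; 5 mM MgATP start; Fluo-4 decrease (ex 485/em 520 nm) tracked 15 min. Basal pCa 8.0 rate subtracted; Hill fit gives EC50 and % effect.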
# [3] = Solubility assay in phosphate buffer, LC-MS/MS; type: physicochemical; settings: 50 mM phosphate buffer pH 7.4, 37 °C, 12 h
# [4] = Intrinsic clearance; type: in vitro ADME, human; settings: for Thalf: human liver S9 0.5 mg/mL, 1 μM compound, NADPH, 37 °C; for microsomal CLint at 1 μM: human, liver S9 fraction, pH 7.4
# [5] = molecular target: T1, SERCA2a; assay: NADH-coupled enzyme-linked Ca2+-ATPase activity assay in cardiac SR vesicles; type: biochemical, porcine; settings: for EC50 / Ca2+-ATPase [Ca2+]MAX % effect / Ca2+-ATPase [Ca2+]MID % effect: cardiac SR; for Max increase (%): vs no compound
# [6] = molecular target: T1, SERCA2a; settings: earlier HTS study; cited from earlier work
# [7] = molecular target: T1, SERCA2a; settings: earlier HTS study; cited from earlier work; remark: listed apart in the source
# [8] = tested on: cardiomyocytes; settings: cited from earlier work
# [9] = tested on: SERCA1a; assay: NADH-coupled Ca2+-ATPase activity assay in skeletal SR vesicles; type: biochemical, rabbit; settings: Table 5 vs Table S2
# Summary of the method: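 Light SR came from rabbit skeletal white muscle by differential centrifugation and sucrose gradient. NADH-coupled assay: 4 μg/mL SR in 50 mM MOPS pH 7.0, 100 mM KCl, 1 mM EGTA, 0.2 mM NADH, 1 mM PEP, 10 IU/mL PK and LDH, 7 μM A23187, pCa 5.4/6.2/8.0. Test compound (0.048–50 μM) 20 min; 5 mM MgATP start; A340. pCa 8.0 rate subtracted; Hill fit gives EC50 and maximal % effect.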
# [10] = Ca2+-Uptake [Ca2+]MAX EC50 (μM), [Ca2+]MAX (pCa 5.4)
# [11] = Ca2+-Uptake [Ca2+]MID EC50 (μM), [Ca2+]MID (pCa 6.2)
# [12] = Ca2+-ATPase [Ca2+]MAX EC50 (μM), [Ca2+]MAX (pCa 5.4)
# [13] = Ca2+-ATPase [Ca2+]MID EC50 (μM), [Ca2+]MID (pCa 6.2)
# [14] = Ca2+-ATPase activity, [Ca2+]MAX (pCa 5.4), mean±SD, n=4-6
# T1 sequence (P11607 1-997 isoform P11607-2): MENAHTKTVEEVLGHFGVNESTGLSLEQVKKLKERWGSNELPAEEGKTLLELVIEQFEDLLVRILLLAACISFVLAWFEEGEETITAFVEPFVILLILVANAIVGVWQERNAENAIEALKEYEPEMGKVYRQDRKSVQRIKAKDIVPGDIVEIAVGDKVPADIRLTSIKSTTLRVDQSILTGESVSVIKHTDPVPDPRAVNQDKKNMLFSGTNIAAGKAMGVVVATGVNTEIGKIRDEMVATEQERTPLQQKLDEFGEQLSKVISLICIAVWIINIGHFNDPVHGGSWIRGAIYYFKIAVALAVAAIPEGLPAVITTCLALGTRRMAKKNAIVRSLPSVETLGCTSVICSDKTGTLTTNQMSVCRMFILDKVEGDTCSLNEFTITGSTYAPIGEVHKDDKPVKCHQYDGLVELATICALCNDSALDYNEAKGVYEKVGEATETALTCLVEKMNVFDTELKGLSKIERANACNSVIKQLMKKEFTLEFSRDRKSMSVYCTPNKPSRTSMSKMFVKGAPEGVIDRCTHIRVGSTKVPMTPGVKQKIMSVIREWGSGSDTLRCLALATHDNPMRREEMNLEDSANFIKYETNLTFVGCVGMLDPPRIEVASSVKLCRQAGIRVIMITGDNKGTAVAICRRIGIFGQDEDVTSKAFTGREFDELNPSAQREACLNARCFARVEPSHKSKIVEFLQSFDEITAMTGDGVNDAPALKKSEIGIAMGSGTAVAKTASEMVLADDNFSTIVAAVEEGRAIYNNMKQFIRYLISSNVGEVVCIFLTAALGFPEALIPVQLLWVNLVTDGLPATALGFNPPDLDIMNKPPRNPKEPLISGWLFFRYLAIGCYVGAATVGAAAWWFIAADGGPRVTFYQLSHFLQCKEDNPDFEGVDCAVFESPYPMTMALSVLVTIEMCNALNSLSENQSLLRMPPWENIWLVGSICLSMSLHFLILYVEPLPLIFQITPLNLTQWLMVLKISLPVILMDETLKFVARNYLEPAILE
SMILES,"EC50 [2, 10] [µM]","EC50 [2, 11] [µM]",Ca2+-Uptake [Ca2+]MAX EC50 (μM) ([2]; [Ca2+]MAX (pCa 5.4)),Solubility [3] [µg/mL],Thalf [4] [min],microsomal CLint at 1 μM [4] [µL/min/mg],"EC50 [5, 12] [µM]","EC50 [5, 13] [µM]","Max increase (%) [5, 14]",Ca2+-Uptake [Ca2+]MAX % effect ([2]; [Ca2+]MAX (pCa 5.4)) [%],Ca2+-Uptake [Ca2+]MID % effect ([2]; [Ca2+]MID (pCa 6.2)) [%],"selectivity for SERCA2a relative to SERCA1a, higher efficacy, ATPase activity ([9]; [Ca2+]MAX)",Ca2+-ATPase [Ca2+]MAX % effect ([5]; [Ca2+]MAX (pCa 5.4)) [%],Ca2+-ATPase [Ca2+]MID % effect ([5]; [Ca2+]MID (pCa 6.2)) [%],"selectivity for SERCA1a (vs SERCA2a), ATPase activity ([9]; [Ca2+]MID)","Max decrease (%) [5, 14] [%]",IC50 [1] [µM],activation of SERCA2a Ca2+-uptake [6] [%],activation of SERCA2a ATPase activity [7] [%],SR Ca2+ load / Ca2+ dynamics [8]
"Cc1ccc2cccc(NC(=O)c3ccc(OC(C)C)cc3)c2n1 [CDN1163, reference compound]",,,,,,,,,,,,,,,,,63,,,
"CCCN(Cc1ccccc1OC)C(=O)c1cc(C)c(C)s1 [Compound 1, N-(2-Methoxybenzyl)-4,5-dimethyl-N-propylthiophene-2-carboxamide]",1.1 ± 0.73,0.46 ± 0.35,,,97.6,14 ± 1.1,5.3 ± 1.8,6 ± 1.2,57% and 57±13%,,,,,,,,,24,58,increase SR Ca^2+ load; also recorded: increased Ca^2+ dynamics and Ca^2+ load
"CCCN(Cc1ccccc1OC)C(=O)c1cc2c(s1)CCCC2 [Compound 8, N-(2-Methoxybenzyl)-N-propyl-4,5,6,7-tetrahydrobenzo[b]thiophene-2-carboxamide]",1.1 ± 0.45,> 50,unchanged,,20.1,73 ± 9.3,3.3 ± 0.5,3.6 ± 2.8,45% and 45±10%,8.8±2.3,,,,,,,29 ± 18,,,

# Continued, in another order:
"EC50 [2, 10] [µM]","EC50 [2, 11] [µM]",Ca2+-Uptake [Ca2+]MAX EC50 (μM) ([2]; [Ca2+]MAX (pCa 5.4)),Solubility [3] [µg/mL],Thalf [4] [min],microsomal CLint at 1 μM [4] [µL/min/mg],"EC50 [5, 12] [µM]","EC50 [5, 13] [µM]","Max increase (%) [5, 14]",Ca2+-Uptake [Ca2+]MAX % effect ([2]; [Ca2+]MAX (pCa 5.4)) [%],Ca2+-Uptake [Ca2+]MID % effect ([2]; [Ca2+]MID (pCa 6.2)) [%],"selectivity for SERCA2a relative to SERCA1a, higher efficacy, ATPase activity ([9]; [Ca2+]MAX)",Ca2+-ATPase [Ca2+]MAX % effect ([5]; [Ca2+]MAX (pCa 5.4)) [%],Ca2+-ATPase [Ca2+]MID % effect ([5]; [Ca2+]MID (pCa 6.2)) [%],"selectivity for SERCA1a (vs SERCA2a), ATPase activity ([9]; [Ca2+]MID)","Max decrease (%) [5, 14] [%]",SMILES,IC50 [1] [µM],activation of SERCA2a Ca2+-uptake [6] [%],activation of SERCA2a ATPase activity [7] [%],SR Ca2+ load / Ca2+ dynamics [8]
0.8 ± 0.57,0.89 ± 0.4,decreased,507 ± 7,74.5,15 ± 7.2,4 ± 2.1,3.7 ± 0.73,53% and 53±7.7%,,,,,,,,"CCCN(Cc1ccccc1OC)C(=O)c1ccc(F)c(Br)c1 [Compound 25, 3-Bromo-4-fluoro-N-(2-methoxybenzyl)-N-propylbenzamide]",,,,
0.77 ± 0.57,0.91 ± 0.85,decreased,,34.7,37 ± 6.2,6.3 ± 1.8,4.6 ± 2,43±6.7%,13±5.7,6.0±1.6,at least 8 fold,43±6.7,24±6.0,,,"CCN(Cc1ccccc1OC)C(=O)c1cc(C)c(C)s1 [Compound 32, N-Ethyl-N-(2-methoxybenzyl)-4,5-dimethylthiophene-2-carboxamide]",,,,
0.54 ± 0.3,> 50,decreased,,62.4,22 ± 1.1,2.2 ± 0.27,2.1 ± 0.88,33±6.5%,,,,,,,,"CCCN(Cc1ccccc1OC)C(=O)c1cc(F)cc(Br)c1 [Compound 26, 3-Bromo-5-fluoro-N-(2-methoxybenzyl)-N-propylbenzamide]",,,,
1.5 ± 0.33,1 ± 0.86,increased,,10.3,133 ± 11,5.1 ± 2.1,5.3 ± 1.3,40±14%,15±5.9,7.0±3.7,,40±14,25±7.4,at least 8 fold,,"CCCN(Cc1ccccc1OC)C(=O)c1cccc(C(F)(F)F)c1 [Compound 21, N-(2-Methoxybenzyl)-N-propyl-3-(trifluoromethyl)benzamide]",31 ± 16,,,
> 50,9.2 ± 1.5,,,15.3,79 ± 19,0.9 ± 0.38,15.3 ± 4.1,28±8.1%,,,,28±8.1,,,28±9.0,"CCCN(Cc1ccccc1OC)C(=O)c1ccc(Br)c(Br)c1 [Compound 23, 3,4-Dibromo-N-(2-methoxybenzyl)-N-propylbenzamide]",,,,
